Values after ≈ are worked out from the molar mass of the structure shown. Where a name gives a salt, the structure may show the parent alone.
Legend:
Chlamydia pneumoniae [1] = test: Antichlamydial activity against Chlamydia pneumoniae K7 infected in HL cells after 70 hrs by fluorescent microscopic analysis; format: functional, organism-based; conditions: for IC50: K7, HL, 70 h; for MIC90: K7, 70 h
Procedure, shortened: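 HL cells grown to confluence, infected with C. pneumoniae K7 at MOI 0.3 in medium with 1 μg/mL cycloheximide, centrifuged 500 rpm 1 h, then 37 °C 1 h. At 2 h, inoculum replaced by cycloheximide medium with compound at 12 concentrations from 1 nM to 100 μM. Incubated 70 h at 37 °C, stained, and inclusions counted by fluorescence microscopy. Three runs; IC50 from variable-slope sigmoidal fit. Azithromycin 20 nM as positive control.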

[2] = Cytotoxicity against human HL cells assessed as cell viability at 50 uM after 72 hrs by resazurin dye based fluorescence assay relative to control; conditions: HL cells, read-out: Activity
Procedure, shortened: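 HL cells grown overnight to confluence, then exposed to compound at 50 μM for 72 h at 37 °C, four parallel replicates. Read-out after 2 h with 20 μM resazurin in PBS, fluorescence at 570/590 nm (ex/em). Viability % is relative to cells in 0.25% DMSO medium. Usnic acid 50 μM as positive control.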

Chlamydia pneumoniae [3] = test: Antichlamydial activity against Chlamydia pneumoniae K7 infected in HL cells assessed as chlamydial inhibition at 50 uM after 70 hrs by fluorescent microscopic analysis; format: functional
Procedure, shortened: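 Confluent HL cells infected with C. pneumoniae K7 at MOI 0.3 in medium with 1 μg/mL cycloheximide, centrifuged 500 rpm 1 h, then held at 37 °C for 1 h. At 2 h, compound added at 50 μM or DMSO vehicle. After 70 h at 37 °C, inclusions stained and counted in four fields per coverslip under a fluorescence microscope (20×). Inhibition % is relative to mean vehicle counts.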

MIC90 (Chlamydia pneumoniae [1]) [µM] | Structure (SMILES) | IC50 (Chlamydia pneumoniae [1]) [µM] | viability at 72 h, 50 µM [2] [%] | inhibition at 50 µM (Chlamydia pneumoniae [3]) [%]
– | CC(=O)N[C@H]1CN2CC[C@H](O)[C@@H]2[C@@H](O)[C@@H]1O | 67.2 | 86.6 | 59.8
– | CCOC(=O)Oc1c(OC)cc(C(=O)O[C@H]2C[C@H]3CN4CCc5c([nH]c6cc(OC)ccc56)[C@@H]4C[C@H]3[C@@H](C(=O)OC)[C@@H]2OC)cc1OC | – | 67.6 | –
– | C[C@@H]1C[C@H]2CC[C@H](O2)[C@H](C)C(=O)O[C@@H](C)C[C@@H]2CC[C@@H](O2)[C@@H](C)C(=O)O[C@H](C)C[C@H]2CC[C@H](O2)[C@H](C)C(=O)O[C@@H](C)C[C@@H]2CC[C@@H](O2)[C@@H](C)C(=O)O1 | – | 23.7 | –
– | C=C[C@](C)(O)CC[C@H]1C(=C)CC[C@H]2C(C)(C)CCC[C@]12C | 35.5 | 88.6 | 60
– | CCC1=CC2CN3CCc4c([nH]c5ccccc45)[C@@](C(=O)OC)(C2)C13 | 52.6 | 88.9 | 68.1
– | COc1c(O)c2c(=O)cc(OC)c3c4c(OC)cc(=O)c5c(O)c(OC)c6c(c(c1CC(C)(O)C6C(C)=O)c23)c54 (configuration not stated) | – | -0.3 | –
– | O=c1cc(-c2ccccc2)oc2cc(O)ccc12 [7-HYDROXYFLAVONE] | – | 71.1 | –
– | O=C1c2c(O)cc(O)cc2O[C@H](c2ccc(O)c(O)c2)[C@H]1O [(+)-TAXIFOLIN] | – | 95.2 | 13.4
– | C=C1CC[C@H]2O[C@]2(C)CC[C@@H]2[C@@H]1CC2(C)C [(-)-CARYOPHYLLENE OXIDE] | – | 107 | 35.7
– | Oc1cc(O)c2c(c1)O[C@H](c1ccc(O)c(O)c1)[C@H](O)C2 [(-)-EPICATECHIN] | – | 93.4 | 41.7
– | C[C@@]1(CO)[C@H](O)CC[C@@]2(C)[C@H]1CC[C@H]1C[C@@H]3C[C@@]12CC[C@]3(O)CO [APHIDICOLIN] | – | 92.3 | -3.8
– | O=c1cc(-c2ccc(O)cc2)oc2cc(O[C@@H]3O[C@H](CO)[C@@H](O)[C@H](O)[C@H]3O)cc(O)c12 [APIGETRIN] | – | 48.1 | –
– | c1cc2c(cc1[C@H]1OC[C@H]3[C@@H]1CO[C@H]3c1ccc3c(c1)OCO3)OCO2 [ASARININ] | – | 57.1 | –
– | CC(=O)O[C@H]1C(=O)[C@@]2(C)[C@H]([C@H](OC(=O)c3ccccc3)[C@]3(O)C[C@H](O)C(C)=C1C3(C)C)[C@]1(OC(C)=O)CO[C@@H]1C[C@@H]2O [BACCATIN III] | – | 34.6 | –
– | O=C(/C=C/c1ccc(O)c(O)c1)OCCc1ccccc1 [CAFFEIC ACID PHENETHYL ESTER] | – | 46 | –
– | C/C=C(/C)C(=O)O[C@H]1CC[C@@]2(C)[C@@H]3CC[C@H]4[C@]5(O)C[C@H](O)[C@@]6(O)[C@@H](CN7C[C@@H](C)CC[C@H]7[C@@]6(C)O)[C@]5(O)C[C@@]42O[C@]13O [CEVADINE] | – | 98.6 | 39
– | CO[C@H]1[C@@H](O)[C@@H](C)O[C@H](O[C@H]2[C@H](Oc3cccc4c(O)c5c(=O)oc6ccc(C)c7c(=O)oc(c34)c5c67)O[C@H](C)[C@H](O)[C@@H]2O)[C@@H]1O [CHARTREUSIN] | – | 4 | –
– | CC(=O)O[C@H]1[C@H]2O[C@]23[C@@H]2CC[C@@H]4C[C@@H](O)CC[C@]4(C)[C@H]2CC[C@]3(C)[C@H]1c1ccc(=O)oc1 [CINOBUFAGIN] | – | 0.2 | –
– | COc1ccc(C(=O)OC2C[C@H]3CC[C@H](C2)N3C)cc1OC (some centres not stated) [CONVOLVAMINE HYDROCHLORIDE] | – | 78.8 | 21.1
– | O=c1oc2cc(O)ccc2c2oc3cc(O)ccc3c12 [COUMESTROL] | – | 96.3 | 0
– | C[C@@H]1C[C@@H]([C@H](O)CC2CC(=O)NC(=O)C2)C(=O)[C@@H](C)C1 [CYCLOHEXIMIDE] | – | 66.4 | –
– | COc1cc2c(cc1OC)[C@@H]1C(=O)c3ccc4c(c3O[C@@H]1CO2)C=CC(C)(C)O4 [DEGUELIN] | – | 21.6 | –
– | CC1=CC(=O)C2=C(C)CC[C@@H]3[C@H](OC(=O)[C@H]3C)[C@@H]12 [DESACETOXYMATRICARIN] | – | 93.9 | 30.1
– | COc1cc(/C=C/c2ccccc2)oc(=O)c1 [DESMETHOXYYANGONIN] | – | 89.8 | 35.7
– | C[C@H]1O[C@@H](O[C@H]2[C@@H](O)C[C@H](O[C@H]3[C@@H](O)C[C@H](O[C@H]4CC[C@@]5(C)[C@H](CC[C@@H]6[C@@H]5CC[C@]5(C)[C@@H](C7=CC(=O)OC7)CC[C@]65O)C4)O[C@@H]3C)O[C@@H]2C)C[C@H](O)[C@@H]1O [DIGITOXIN] | – | 0.1 | –
– | CC(C)[C@@]1(NC(=O)[C@@H]2C[C@@H]3c4cccc5[nH]cc(c45)C[C@H]3N(C)C2)O[C@@]2(O)[C@@H]3CCCN3C(=O)[C@H](Cc3ccccc3)N2C1=O [DIHYDROERGOCRISTINE MESYLATE] | – | 2.7 | –

MIC90 (Chlamydia pneumoniae [1]) [µM] | Structure (SMILES) | IC50 (Chlamydia pneumoniae [1]) [µM] | viability at 72 h, 50 µM [2] [%] | inhibition at 50 µM (Chlamydia pneumoniae [3]) [%]
– | CC(C)=CCC[C@](C)(O)[C@H]1CC[C@]2(C)[C@@H]1CC[C@@H]1[C@@]3(C)CCC(=O)C(C)(C)[C@@H]3CC[C@]12C [DIPTEROCARPOL] | – | 32.1 | –
– | C[C@@H]1O[C@@H](OC[C@H]2O[C@@H](Oc3cc(O)c4c(c3)O[C@H](c3ccc(O)c(O)c3)CC4=O)[C@H](O)[C@@H](O)[C@@H]2O)[C@H](O)[C@H](O)[C@H]1O [ERIOCITRIN] | – | 75.2 | 8.6
– | O=C1C[C@@H](c2ccc(O)c(O)c2)Oc2c1ccc(O[C@@H]1O[C@H](CO)[C@@H](O)[C@H](O)[C@H]1O)c2O [FLAVANOMAREIN] | – | 82.6 | 22.1
– | Cc1cc2c(C(C)C)c(O)c(O)c(C=O)c2c(O)c1-c1c(C)cc2c(C(C)C)c(O)c(O)c(C=O)c2c1O [GOSSYPOL] | – | 0.1 | –
– | Cn1c(-c2ccc3c(c2)OCO3)cc(=O)c2ccccc21 [GRAVEOLINE] | – | 100 | 5.3
– | COc1ccc2c(c1)[nH]c1c(C)nccc12 [HARMINE HYDROCHLORIDE] | – | 87.3 | 26
– | COc1ccc([C@@H]2CC(=O)c3c(O)cc(O[C@@H]4O[C@H](CO[C@@H]5O[C@@H](C)[C@H](O)[C@@H](O)[C@H]5O)[C@@H](O)[C@H](O)[C@H]4O)cc3O2)cc1O [HESPERIDIN] | – | 101 | 26.8
– | C=CCc1ccc(O)c(-c2ccc(O)c(CC=C)c2)c1 [HONOKIOL] | – | 8.8 | –
– | O=C1Nc2ccccc2/C1=C1/Nc2ccccc2C1=O [INDIRUBIN] | – | 92.5 | 2
– | O=c1c(O[C@@H]2O[C@H](CO)[C@@H](O)[C@H](O)[C@H]2O)c(-c2ccc(O)c(O)c2)oc2cc(O)cc(O)c12 [ISOQUERCETIN] | – | 95.8 | 38
– | CC1=C2C(=O)[C@H]3[C@@H](CC=C4C[C@@H](O)CC[C@@]43C)[C@@H]2CC[C@]12O[C@@H]1C[C@H](C)CN[C@H]1[C@H]2C [JERVINE] | 25.6 | 89.3 | 74.8
– | CN1CCc2cc(O)c(O)cc2C1Cc1ccc(O)c(O)c1 (configuration not stated) [LAUDANOSOLINE HYDROBROMIDE] | – | 72.8 | –
– | OC[C@@H]1CCCN2CCCC[C@H]12 [LUPININE] | – | 98.7 | 28.2
1 (≈ 0.32 µg/mL) | COc1c(C)c2c(c(O)c1C/C=C(\C)CCC(=O)O)C(=O)OC2 [MYCOPHENOLIC ACID] | 0.31 | 86.6 | 98
– | CCn1cc(C(=O)O)c(=O)c2ccc(C)nc21 [NALIDIXIC ACID] | – | 15.8 | –
– | C[C@@H]1C/C=C/C=C/C=C/C=C/[C@H](O[C@@H]2O[C@H](C)[C@@H](O)[C@H](N)[C@@H]2O)C[C@@H]2O[C@](O)(C[C@@H](O)C[C@H]3O[C@@H]3/C=C/C(=O)O1)C[C@H](O)[C@H]2C(=O)O [NATAMYCIN] | – | 67.1 | –
1.38 (≈ 0.499 µg/mL) | CC1COc2c(N3CCN(C)CC3)c(F)cc3c(=O)c(C(=O)O)cn1c23 (configuration not stated) [OFLOXACIN] | – | – | –
– | CC1(C)CC[C@]2(C(=O)O)CC[C@]3(C)C(=CC[C@@H]4[C@@]5(C)CC[C@H](O)C(C)(C)[C@@H]5CC[C@]43C)[C@@H]2C1 [OLEANOLIC_ACID] | – | 36.3 | –
– | C=C1C(=O)[C@]23[C@H](O)[C@H]1CC[C@H]2[C@@]12CO[C@]3(O)[C@@H](O)[C@@H]1C(C)(C)CC[C@@H]2O [ORIDONIN] | – | 0 | –
– | C[C@]1(C(=O)O)CCC[C@]2(C)c3cc(O)ccc3CC[C@@H]12 [PODOCARIC ACID] | – | 27.9 | –
– | CCCCC[C@H](O)/C=C/C1=C(CCCCCCC(=O)O)C(=O)CC1 [PROSTAGLANDIN B1] | – | 109 | 39.8
– | C[C@@H]1C[C@H]2O[C@@H]2/C=C\C=C\C(=O)Cc2c(Cl)c(O)cc(O)c2C(=O)O1 [RADICICOL] | – | 0.6 | –
– | CN1CCc2cc3c(c4c2[C@H]1Cc1ccccc1-4)OCO3 [REMERINE HYDROCHLORIDE] | – | 45.2 | –
– | c1ccc2c3c([nH]c2c1)CNCC3 [TRYPTOLINE] | – | 84.8 | 4.9
– | O[C@H]1CCN2Cc3ccccc3N=C12 [VASICINE] | – | 102 | -1.4

Reference: ChEMBL document CHEMBL4130515, “Identification of Privileged Antichlamydial Natural Products by a Ligand-Based Strategy” (J Nat Prod, 2017)
